In BindingDB's records for PubMed 35349261 (Hospital Regional Universitario, 2022):

Target: T1, Glucagon-like peptide 1 receptor (Rattus norvegicus, UniProt P32301)
T1 sequence (P32301 whole entry): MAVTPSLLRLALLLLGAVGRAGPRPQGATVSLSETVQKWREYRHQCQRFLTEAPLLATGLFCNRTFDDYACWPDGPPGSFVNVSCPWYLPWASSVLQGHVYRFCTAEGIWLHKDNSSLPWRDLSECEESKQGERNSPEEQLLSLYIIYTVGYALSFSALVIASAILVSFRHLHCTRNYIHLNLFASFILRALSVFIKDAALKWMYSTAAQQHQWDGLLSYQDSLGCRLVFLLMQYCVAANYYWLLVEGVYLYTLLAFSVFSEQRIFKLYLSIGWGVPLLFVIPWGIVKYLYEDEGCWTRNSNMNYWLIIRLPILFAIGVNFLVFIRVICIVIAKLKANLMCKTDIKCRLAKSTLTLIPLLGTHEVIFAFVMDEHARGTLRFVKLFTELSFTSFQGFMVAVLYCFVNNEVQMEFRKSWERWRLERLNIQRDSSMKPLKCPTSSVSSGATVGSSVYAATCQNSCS
Experiment: Positive allosteric modulator activity at GLP-1R in rat INS1 beta-cells assessed potentiation of GLP-1(7-36)NH2 induced insulin secretion at 0.1 nM incubated for 30 mins in presence of exendin(9-39)NH2 by ELISA
How it was run: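 Rat INS-1E cells in RPMI 1640 with 10% fetal calf serum at 37 °C, 7.5% CO2. Cells were detached, washed and plated at 100,000 cells/well, then held in glucose-free medium for 1.5 h. […] Insulin in the medium was read by ELISA; data are triplicate.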

SMILES: FC(F)(F)c1ccc(-c2noc(CN3CCCC(CN4CCOCC4)C3)n2)cc1 (stereo unspecified)
- IC50: 6.3 nM
